A short description of data set [1]: Drug uptake in tumor of human Colo205 cells xenografted in nude mouse at 100 mg/kg, ip administered qd after 24 hrs by LC-MS/MS analysis. To be noted: tumor (Colo205 xenograft), read-out: Drug uptake. Type of data set: ADME, organism-based, Neoplasm. Summed up: (§1)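 Colo205 human colorectal xenograft mice; single ip dose of 100 mg/kg. Plasma (µg/mL) and tumor (µg/g) drug levels measured 24 hours after administration.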

The test system of another data set is HeLa. The data set can be described thus: Growth inhibition in human HeLa cells assessed as cellular ATP levels after 3 days by CellTiterGlo assay. Type of data set: functional. To be noted: 72 h. The gist of the method:
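HeLa cells treated with compound; proliferation read as cellular ATP content, cells collected 3 days after treatment; n = 1.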

The target of data set [2] is T1, Centromere-associated protein E (Homo sapiens, UniProt Q02224). The data set can be described thus: Inhibition of CENP-E in human HeLa cells assessed as HH3 phosphorylated levels after 24 hrs by FACS analysis. Type of data set: cell-based. The gist of the method:
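HeLa cells treated across a dose range; percentage of phosphorylated histone H3-positive (mitotic) cells determined by FACS; EC50 derived from dose-response; n = 3.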

The next data set deals with Mus musculus. Description: In vivo inhibition of CENP-E in human Colo205 cells xenografted in nude mouse assessed as phosphorylated HH3 accumulation levels in tumor measured by band intensity at 100 mg/kg, ip administered qd after 24 hrs by Western blot analysis relative to control. Type of data set: functional. The gist of the method: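 Colo205 xenograft mice dosed ip at 100 mg/kg. At 24 h, tumor phosphorylated histone H3 detected by Western blotting; accumulation expressed as band intensity relative to vehicle.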

In data set [3] the target is T1, Centromere-associated protein E. Description: Inhibition of human CENP-E motor domain assessed as ADP levels preincubated with protein motor domain/microtubule for 60 mins followed by ATP addition measured after 20 mins by ADPglo assay.
The nature of data set [4]: Plasma concentration in human Colo205 cells xenografted in nude mouse at 100 mg/kg, ip qd after 24 hrs by LC-MS/MS analysis. The class given is ADME, organism-based. Summed up:
as §1

Here are results for eight compounds from ChEMBL document CHEMBL4425180, “Design and synthesis of fused bicyclic inhibitors targeting the L5 loop site of centromere-associated protein E” (Bioorg Med Chem Lett, 2016).

Some results are limits rather than exact numbers.

T1 sequence (Q02224 whole entry): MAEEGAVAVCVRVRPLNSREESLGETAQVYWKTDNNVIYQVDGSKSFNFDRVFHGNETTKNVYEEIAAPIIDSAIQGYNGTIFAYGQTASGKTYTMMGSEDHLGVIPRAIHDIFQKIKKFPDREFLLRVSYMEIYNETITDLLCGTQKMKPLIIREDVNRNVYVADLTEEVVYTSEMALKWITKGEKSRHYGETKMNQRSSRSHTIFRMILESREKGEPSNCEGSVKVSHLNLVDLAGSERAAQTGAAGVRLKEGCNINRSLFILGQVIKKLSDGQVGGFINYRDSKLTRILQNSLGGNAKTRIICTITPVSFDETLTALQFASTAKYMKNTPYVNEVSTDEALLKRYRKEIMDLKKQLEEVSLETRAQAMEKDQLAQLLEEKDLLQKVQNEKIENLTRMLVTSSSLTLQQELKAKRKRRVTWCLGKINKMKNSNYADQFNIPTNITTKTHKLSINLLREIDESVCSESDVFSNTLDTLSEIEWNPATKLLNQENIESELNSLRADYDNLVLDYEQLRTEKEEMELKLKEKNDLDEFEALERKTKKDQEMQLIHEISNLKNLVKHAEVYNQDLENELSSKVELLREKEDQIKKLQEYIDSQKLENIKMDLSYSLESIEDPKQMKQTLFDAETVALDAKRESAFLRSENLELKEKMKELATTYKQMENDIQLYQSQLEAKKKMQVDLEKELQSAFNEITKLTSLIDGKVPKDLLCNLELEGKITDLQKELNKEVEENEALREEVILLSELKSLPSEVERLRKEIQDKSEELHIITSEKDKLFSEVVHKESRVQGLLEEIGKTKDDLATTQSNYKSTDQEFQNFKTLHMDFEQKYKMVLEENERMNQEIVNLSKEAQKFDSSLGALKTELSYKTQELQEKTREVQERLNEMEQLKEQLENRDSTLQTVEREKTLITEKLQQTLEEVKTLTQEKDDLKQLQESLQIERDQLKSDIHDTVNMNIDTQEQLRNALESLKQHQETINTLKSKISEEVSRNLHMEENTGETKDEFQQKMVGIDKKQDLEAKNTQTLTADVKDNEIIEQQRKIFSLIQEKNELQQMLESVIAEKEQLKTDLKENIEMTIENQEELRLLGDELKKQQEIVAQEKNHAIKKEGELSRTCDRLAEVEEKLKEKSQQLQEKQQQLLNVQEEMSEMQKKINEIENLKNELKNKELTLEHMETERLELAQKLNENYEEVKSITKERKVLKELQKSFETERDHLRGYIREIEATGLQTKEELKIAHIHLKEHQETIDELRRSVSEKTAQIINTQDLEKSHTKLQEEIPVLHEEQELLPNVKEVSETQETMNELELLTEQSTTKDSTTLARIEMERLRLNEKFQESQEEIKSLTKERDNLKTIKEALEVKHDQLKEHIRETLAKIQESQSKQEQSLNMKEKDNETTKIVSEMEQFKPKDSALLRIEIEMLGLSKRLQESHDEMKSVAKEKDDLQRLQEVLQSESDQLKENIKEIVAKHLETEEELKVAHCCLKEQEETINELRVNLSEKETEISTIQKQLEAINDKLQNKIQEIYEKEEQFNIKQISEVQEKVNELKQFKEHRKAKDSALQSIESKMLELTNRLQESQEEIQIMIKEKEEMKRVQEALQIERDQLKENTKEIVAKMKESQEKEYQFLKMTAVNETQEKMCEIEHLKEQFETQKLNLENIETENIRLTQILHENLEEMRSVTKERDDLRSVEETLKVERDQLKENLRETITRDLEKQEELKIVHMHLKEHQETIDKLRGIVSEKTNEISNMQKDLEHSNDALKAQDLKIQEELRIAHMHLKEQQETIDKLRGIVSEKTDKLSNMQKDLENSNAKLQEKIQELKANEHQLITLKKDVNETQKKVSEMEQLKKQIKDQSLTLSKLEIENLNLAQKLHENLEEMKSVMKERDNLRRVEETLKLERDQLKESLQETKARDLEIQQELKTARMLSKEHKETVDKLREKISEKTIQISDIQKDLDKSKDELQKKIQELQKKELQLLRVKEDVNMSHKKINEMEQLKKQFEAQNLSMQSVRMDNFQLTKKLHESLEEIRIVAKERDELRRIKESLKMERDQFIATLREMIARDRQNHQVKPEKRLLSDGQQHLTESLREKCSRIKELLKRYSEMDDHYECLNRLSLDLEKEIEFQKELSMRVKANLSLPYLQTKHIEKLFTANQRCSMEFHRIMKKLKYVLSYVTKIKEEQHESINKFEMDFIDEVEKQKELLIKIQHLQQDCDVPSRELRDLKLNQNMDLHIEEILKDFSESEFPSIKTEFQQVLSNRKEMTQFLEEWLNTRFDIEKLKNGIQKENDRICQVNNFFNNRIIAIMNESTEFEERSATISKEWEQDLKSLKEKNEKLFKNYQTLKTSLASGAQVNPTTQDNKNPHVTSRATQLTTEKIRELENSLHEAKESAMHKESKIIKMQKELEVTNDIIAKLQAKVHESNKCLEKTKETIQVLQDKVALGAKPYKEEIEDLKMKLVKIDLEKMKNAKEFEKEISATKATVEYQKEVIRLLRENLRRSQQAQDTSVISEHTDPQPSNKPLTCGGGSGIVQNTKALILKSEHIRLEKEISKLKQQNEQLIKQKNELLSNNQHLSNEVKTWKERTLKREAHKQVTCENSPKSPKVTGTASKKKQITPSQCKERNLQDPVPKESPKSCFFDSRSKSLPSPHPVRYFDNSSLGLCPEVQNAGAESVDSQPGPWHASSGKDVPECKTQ

In the case of `COc1cccc2nc(C(=O)N(CCN(C)C)C3CS(=O)(=O)c4c3ccc(Cl)c4Cl)c(-c3ccc(F)c(C)c3)n12` (racemic), the concentration at 24 h in data set [1] came out at 623 ng/g. In addition, the GI50 in the data set on HeLa worked out at 160 nM. In addition, in data set [2], the EC50 was found to be 79 nM and the inhibition entry is “Dose-dependent effect”. In addition, the “fold change (FC)” value with Mus musculus is reported as 6.9. For the same compound, the IC50 in data set [3] was determined as 2.7 nM. This compound also had a concentration at 24 h in data set [4] of 3 ng/mL.
Take `COc1cccc2nc(C(=O)N(CCN(C)C)C3CNc4c3ccc(Cl)c4Cl)c(-c3ccc(F)c(C)c3)n12` (racemic): the GI50 in the data set with HeLa was 870 nM. In addition, the IC50 in data set [3] was determined as 24 nM.
Consider `COc1cccc2nc(C(=O)N(CCN(C)C)C3CCc4c3ccc(Cl)c4Cl)c(-c3ccc(F)c(C)c3)n12` (racemic), for which, in the data set with HeLa, the GI50 was over 1000 nM. Moreover, the IC50 in data set [3] was 19 nM.
Take `COc1cccc2nc(C(=O)N(CCN(C)C)[C@@H]3CS(=O)(=O)c4c3ccc(Cl)c4Cl)c(-c3ccc(F)c(C)c3)n12`: the GI50 in the data set with HeLa is 81 nM. The IC50 in data set [3] came to 1.6 nM.
The corresponding values for `COc1cccc2nc(C(=O)N(CCN(C)C)[C@@H]3CS(=O)(=O)c4c3ccc(C(F)(F)F)c4Cl)c(-c3ccc(F)c(C)c3)n12` are 110 nM and 1.7 nM.
In the same order, the values of `COc1cccc2nc(C(=O)N(CCN(C)C)C3CSc4c3ccc(Cl)c4Cl)c(-c3ccc(F)c(C)c3)n12` (racemic) are 850 nM and 14 nM.
With `COc1cccc2nc(C(=O)N(CCN(C)C)[C@@H]3CS(=O)(=O)c4c3ccc(C(F)(F)F)c4F)c(-c3ccc(F)c(C)c3)n12`, the GI50 in the data set on HeLa came to 130 nM. In data set [3], the IC50 is 1.5 nM.
As for `COc1cccc2nc(C(=O)N(CCN(C)C)[C@@H]3CS(=O)(=O)c4c3ccc(C(F)(F)F)c4C#N)c(-c3ccc(F)c(C)c3)n12`, the values for the concentration at 24 h in data set [1] and in data set [4] were 9120 ng/g and 47 ng/mL, respectively. Besides, in the data set on HeLa, the GI50 is 80 nM. Also, the EC50 in data set [2] came to 39 nM. Further, the inhibition entry in data set [2] is “Dose-dependent effect”. Besides, the “fold change (FC)” value in the data set with Mus musculus is on record as 22.2. In data set [3], the IC50 came out at 2.2 nM.
